Drawing on ChEMBL document CHEMBL4393735, “Molecular modelling, synthesis, and biological evaluations of a 3,5-disubstituted isoxazole fatty acid analogue as a PPARα-selective agonist” (Bioorg Med Chem, 2019), this text covers Activity for one compound.

Each structure is given as a SMILES string. Activity calls are given as the source filed them.

Series [1] deals with T1, Peroxisome proliferator-activated receptor gamma (Homo sapiens) (UniProt P37231).
T1 sequence (whole entry): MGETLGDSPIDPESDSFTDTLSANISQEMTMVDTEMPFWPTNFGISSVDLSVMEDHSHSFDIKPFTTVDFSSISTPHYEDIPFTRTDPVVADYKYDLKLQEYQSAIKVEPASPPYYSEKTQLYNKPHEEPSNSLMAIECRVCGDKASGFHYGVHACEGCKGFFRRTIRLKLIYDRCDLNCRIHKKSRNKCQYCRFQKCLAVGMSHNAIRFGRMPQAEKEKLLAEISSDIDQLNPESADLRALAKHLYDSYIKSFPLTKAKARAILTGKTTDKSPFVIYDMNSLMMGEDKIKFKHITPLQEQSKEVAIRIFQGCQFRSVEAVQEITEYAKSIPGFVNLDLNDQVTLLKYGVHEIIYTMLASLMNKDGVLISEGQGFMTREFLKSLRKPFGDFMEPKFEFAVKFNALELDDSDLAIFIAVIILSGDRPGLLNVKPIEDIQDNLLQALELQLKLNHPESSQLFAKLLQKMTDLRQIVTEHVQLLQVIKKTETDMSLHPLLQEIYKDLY
The series is described as follows: Agonist activity at full length human FLAG-tagged GAL4-DBD fused PPARgamma LBD (205 to 505 residues) expressed in COS1 cells transfected with hRXRalpha and hPLIN1-driven reporter assessed as PLIN1 mRNA level at 50 uM measured after 18 hrs by dual luciferase reporter gene assay. The format is cell-based. A digest of the protocol:
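COS-1 cells were transfected with full-length human PPARα (or PPARγ) plus RXRα expression plasmids, with a wild-type or PPRE-mutated CPT1A-intronic (or PLIN1) luciferase reporter and pRL-CMV. Cells were treated with 50 μM in 0.1% DMSO (final) for 18 h. Dual-luciferase read-out normalized to DMSO control. Three biological replicates in quadruplicate, mean ± SEM.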
In general terms: A reporter such as luciferase makes a cellular process visible.

The test system of series [2] is COS-1. The series is described as follows: Cytotoxicity against African green monkey COS1 cells assessed as reduction in cell viability at 10^-3 M by LDH release assay relative to control. Particulars: chlorocebus aethiops, cos-1, 1000 µM. The format is cell-based. A digest of the protocol:
(§1)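 COS-1 cells were treated across the same concentration series as the GAL4 dose-response runs. Cytotoxicity was measured as LDH released into medium (absorbance 492/750 nm) and by XTT viability assay (absorbance 450/690 nm). Results expressed relative to control.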

For series [3], the target named is T2, Peroxisome proliferator-activated receptor alpha (Mus musculus) (UniProt P23204).
T2 sequence (whole entry): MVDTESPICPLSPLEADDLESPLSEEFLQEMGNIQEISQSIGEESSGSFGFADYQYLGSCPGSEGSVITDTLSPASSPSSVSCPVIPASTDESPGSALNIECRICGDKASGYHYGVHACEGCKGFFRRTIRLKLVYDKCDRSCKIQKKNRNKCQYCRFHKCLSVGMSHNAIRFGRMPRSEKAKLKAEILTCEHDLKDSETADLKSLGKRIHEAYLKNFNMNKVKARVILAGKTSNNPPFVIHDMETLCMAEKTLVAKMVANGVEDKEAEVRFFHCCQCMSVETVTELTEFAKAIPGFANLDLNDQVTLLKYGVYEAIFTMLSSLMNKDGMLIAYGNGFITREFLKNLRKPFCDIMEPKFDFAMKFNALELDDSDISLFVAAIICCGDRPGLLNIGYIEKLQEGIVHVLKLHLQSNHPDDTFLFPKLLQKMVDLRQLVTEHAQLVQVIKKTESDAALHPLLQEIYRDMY
The series is described as follows: Agonist activity at PPARalpha in C57BL/6N mouse primary hepatocytes assessed as activation of Cpt1a mRNA expression at 50 uM measured after 18 hrs by qRT-PCR analysis. It is filed as cell-based. An outline of the steps:
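Treatment for 18 h at 50 μM (or 1 μM for the 1 μM agents), DMSO vehicle. Harvested for qPCR. mRNA normalized to TBP by the comparative threshold method, expressed relative to DMSO control. Two biological replicates run in duplicate, mean ± SEM. Primary hepatocytes came from male C57BL/6N mice aged 7–8 weeks, isolated by portal-vein perfusion and digestion, seeded on collagen I and used on day 2. HuH-7 cells were kept in DMEM with 10% FBS and ITS.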
(In qPCR the cycle at which signal appears reflects the starting amount.)

The subject of series [4] is COS-1. The series is described as follows: Cytotoxicity against African green monkey COS1 cells assessed as reduction in cell viability at 10^-4 M by LDH release assay. It is filed as cell-based. As to conditions: chlorocebus aethiops, cos-1, 100 µM. A digest of the protocol:
as §1
Background: LDH leaks from cells whose membrane has failed.

In series [5] the test system is SGBS. The series is described as follows: Upregulation of PPARgamma gene expression in human preadipocyte derived from Simpson-Golabi-Behmel syndrome (SGBS) patient at 25 uM measured for 12 days by qRT-PCR analysis. The format is functional, cell-based. A digest of the protocol: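 SGBS cells grown 4 days in biotin/D-pantothenate medium, then differentiated without FBS (apo-transferrin, insulin, T3, hydrocortisol, IBMX, dexamethasone) with 25 μM compound or 0.1 % DMSO added from day 0. After 4 days, switched to maintenance medium without IBMX/dexamethasone, renewed day 8. qPCR on days 0, 4, 8, 12, normalized to TBP (comparative threshold) and to day 0. Minimum three biological replicates in duplicate, mean ± SEM.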

Series [6] deals with T3, Oxysterols receptor LXR-beta (Homo sapiens) (UniProt P55055).
T3 sequence (whole entry): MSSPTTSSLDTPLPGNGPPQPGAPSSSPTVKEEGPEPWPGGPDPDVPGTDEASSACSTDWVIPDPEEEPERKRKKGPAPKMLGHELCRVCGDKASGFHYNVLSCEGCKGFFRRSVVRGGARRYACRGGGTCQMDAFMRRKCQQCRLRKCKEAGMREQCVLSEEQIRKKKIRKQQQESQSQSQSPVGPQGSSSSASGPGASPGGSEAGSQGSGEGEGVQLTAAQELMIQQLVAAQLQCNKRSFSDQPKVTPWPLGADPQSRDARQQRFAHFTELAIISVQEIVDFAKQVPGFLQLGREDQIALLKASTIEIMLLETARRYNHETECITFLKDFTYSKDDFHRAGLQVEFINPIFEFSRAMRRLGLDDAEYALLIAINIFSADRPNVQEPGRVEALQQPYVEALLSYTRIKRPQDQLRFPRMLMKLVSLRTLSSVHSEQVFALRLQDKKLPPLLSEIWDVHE
The series is described as follows: Agonist activity at full length human GAL4-DBD fused LXRbeta LBD (155 to 461 residues) expressed in COS1 cells at 25 to 50 uM measured after 18 hrs by dual luciferase reporter gene assay. The format is cell-based. A digest of the protocol:
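COS-1 cells were transfected using Lipofectamine 2000 with GAL4-DBD–human NR-LBD plasmid, a 5×UAS-SV40 firefly luciferase reporter and pRL-CMV. After 6 h, cells were treated with 0, 25 or 50 μM in 0.1% DMSO (final) for 18 h. Firefly signal was normalized to Renilla, then to DMSO control and GAL4-only. Three biological replicates in quadruplicate, mean ± SEM, two-way ANOVA with Bonferroni.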

Series [7] deals with SGBS. The series is described as follows: Upregulation of ADIPOQ gene expression in human preadipocyte derived from Simpson-Golabi-Behmel syndrome (SGBS) patient at 25 uM measured for 12 days by qRT-PCR analysis. The format is functional, cell-based. An outline of the steps: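 SGBS cells were differentiated with serum-free induction medium containing 25 μM test agent, 2 μM rosiglitazone or 0.1% DMSO from day 0. IBMX and dexamethasone were removed on day 4 and medium was renewed on day 8. RNA was taken on days 0, 4, 8 and 12 for qPCR, normalized to TBP and to day 0. At least three biological replicates in duplicate, two-way ANOVA with Bonferroni.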

Consider `CCCCCCCc1cc(CCCCCC(=O)O)no1`, for which the outcome in series [1] and in series [6] was inactive. Moreover, the Activity is recorded as 60% in the series on COS-1 [2] and “Toxic” in the series on COS-1 [4]. The outcome (in series [3]; with SGBS [5]; with SGBS [7]) was Active.
